Assay type in all cases: functional
The test system of assay [1] is Pseudomonas aeruginosa. The assay is described as follows: Antibacterial activity against Pseudomonas aeruginosa at 1 to 10 mg/mL after 24 hrs by agar well diffusion method. In outline: (§1)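 Agar well diffusion. Bacterial pellets from a 24 h culture (about 10⁴–10⁶ CFU/ml) were spread on nutrient agar (tryptone 1%, yeast extract 0.5%, NaCl 0.5%, agar 1%, pH 7.0). Wells received DMSO solutions at 10 mg/mL, with DMSO as control and tetracycline as reference. Plates ran 24 h at 37 °C. Each zone was measured three times by caliper and averaged; three runs per culture.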
Background: Agar diffusion results depend on both activity and mobility in agar.

Assay [2] concerns Aspergillus flavus. As to the kind of experiment: Antifungal activity against Aspergillus flavus at 1 to 10 mg/mL after 3 to 4 days by agar well diffusion method. In outline: (§2)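 Fungi were grown on Sabouraud dextrose agar (glucose–peptone–agar 40:10:15) after single-spore purification. Wells (4 mm × 2 mm) were cut and their bottoms sealed with 0.8% soft agar, then loaded with DMSO solutions at 10 mg/mL. DMSO served as control and amphotericin B as reference. Plates incubated at 30 °C for 3–4 days. Inhibition zone diameter was measured three times by caliper and averaged.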

Assay [3] concerns Aspergillus flavus. The assay is described as follows: Antifungal activity against Aspergillus flavus after 3 to 4 days by agar well diffusion method. In outline: (§3)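 Agar well diffusion on Sabouraud dextrose agar (glucose–peptone–agar 40:10:15), with cultures purified by single-spore isolation. Wells (4 mm × 2 mm) were sealed at the bottom with 0.8% soft agar and loaded with DMSO solutions. DMSO served as control and amphotericin B as reference. Incubation was 30 °C for 3–4 days; each zone was measured three times by caliper and averaged.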

Assay [4] has as its system Candida albicans. As to the kind of experiment: Antifungal activity against Candida albicans at 1 to 10 mg/mL after 3 to 4 days by agar well diffusion method. In outline:
as §2

Assay [5] has as its system Candida albicans. As to the kind of experiment: Antifungal activity against Candida albicans after 3 to 4 days by agar well diffusion method. In outline: as §3
Assay [6] relates to Staphylococcus aureus. The assay is described as follows: Antibacterial activity against Staphylococcus aureus at 1 to 10 mg/mL after 24 hrs by agar well diffusion method. Summed up:
as §1

A word on the MIC: it is the lowest concentration found to suppress growth. A low value points to inhibition by little substance. As to `COc1cc(C2C(C#N)=C(N)Oc3[nH]c(=S)[nH]c(=O)c32)cc(OC)c1OC` (centres undefined), the “diameter of the inhibition zone (DIZ)” value amounted to 13 mm in assay [1], 0 mm in assay [2], 10 mm in assay [4] and 13 mm in assay [6]. In addition, the minimum inhibitory concentration (MIC) in assay [3] and in assay [5] was < 50 µg/mL each time.

Consider `COc1cc(C2C(C#N)=C(NS(=O)(=O)c3ccccc3)Oc3[nH]c(=S)[nH]c(=O)c32)cc(OC)c1OC` (centres undefined), for which the “diameter of the inhibition zone (DIZ)” value in assay [1] stood at 13 mm; in assay [2], 0 mm; in assay [4], 12 mm; in assay [6] it was 14 mm. Moreover, the MIC in assay [3] and in assay [5] was < 50 µg/mL throughout.

Consider `COc1cc(C2c3c(nc[nH]c3=O)Oc3[nH]c(=S)[nH]c(=O)c32)cc(OC)c1OC` (centres undefined), for which the “diameter of the inhibition zone (DIZ)” value is recorded as 13 mm in assay [1], 0 mm in assay [2], 11 mm in assay [4] and 15 mm in assay [6]. Besides, the minimal inhibitory concentration (MIC) in assay [3] and in assay [5] was < 50 µg/mL throughout.

`CCOC(=O)C1=C(N)Oc2[nH]c(=S)[nH]c(=O)c2C1c1ccc(Cl)cc1` (centres undefined): the “diameter of the inhibition zone (DIZ)” value amounted to 19 mm in assay [1], 0 mm in assay [2], 13 mm in assay [4] and 16 mm in assay [6]. The MIC in assay [3] and in assay [5] was < 50 µg/mL each time.

For the compound `COc1cc(C2c3c(nc(N)c(C#N)c3N)Oc3[nH]c(=S)[nH]c(=O)c32)cc(OC)c1OC` (centres undefined), the “diameter of the inhibition zone (DIZ)” value is recorded as 12 mm in assay [1], 0 mm in assay [2], 10 mm in assay [4] and 13 mm in assay [6]. In addition, the minimal inhibitory concentration (MIC) in assay [3] and in assay [5] was < 50 µg/mL each time.

Consider `CCOC(=O)C1=C(N)Sc2[nH]c(=S)[nH]c(=S)c2C1c1ccc(Cl)cc1` (centres undefined), for which the “diameter of the inhibition zone (DIZ)” value was determined as 18 mm in assay [1], 14 mm in assay [2], 14 mm in assay [4] and 16 mm in assay [6]. For the same compound, the minimal inhibitory concentration (MIC) in assay [3] and in assay [5] was < 50 µg/mL in each case.

Turning to `C[C@@H]1[C@H](O)[C@@H](C)/C=C/C=C/C=C/C=C/C=C/C=C/C=C/[C@H](O[C@@H]2O[C@H](C)[C@@H](O)[C@H](N)[C@@H]2O)C[C@@H]2O[C@](O)(C[C@@H](O)C[C@@H](O)[C@H](O)CC[C@@H](O)C[C@@H](O)CC(=O)O[C@H]1C)C[C@H](O)[C@H]2C(=O)O` [AMPHOTERICIN B], the “diameter of the inhibition zone (DIZ)” value is 16 mm in assay [2] and 19 mm in assay [4].

For the compound `O=c1[nH]c(=S)nc2oc3cc(O)ccc3cc1-2`, the “diameter of the inhibition zone (DIZ)” value in assay [1] was found to be 14 mm; in assay [2], 0 mm; in assay [4], 0 mm; in assay [6] it was 15 mm. Also, the MIC in assay [3] and in assay [5] was < 50 µg/mL each time.

As for `NNC=C1C(=O)NC(=S)NC1=O`, the “diameter of the inhibition zone (DIZ)” value in assay [1] was found to be 18 mm; in assay [2] it was 36 mm; in assay [4], 0 mm; in assay [6] it was 18 mm.

For the compound `CCOC=C1C(=O)NC(=S)NC1=O`, the “diameter of the inhibition zone (DIZ)” value in assay [1] is recorded as 13 mm; in assay [2] it was 0 mm; in assay [4] it was 12 mm; in assay [6], 13 mm.

Turning to `CN(C)[C@@H]1C(O)=C(C(N)=O)C(=O)[C@@]2(O)C(O)=C3C(=O)c4c(O)cccc4[C@@](C)(O)[C@H]3C[C@@H]12` [TETRACYCLINE], the “diameter of the inhibition zone (DIZ)” value is reported as 28 mm in assay [1] and 26 mm in assay [6].

(Values after ChEMBL document CHEMBL1926503, “Efficient one-pot preparation of novel fused chromeno[2,3-d]pyrimidine and pyrano[2,3-d]pyrimidine derivatives” (2012).)
